# Assay results published in ChEMBL document CHEMBL1135536, “Structure-activity relationships in 4-aminoquinoline antiplasmodials. The role of the group at the 7-position” (J Med Chem, 2002).
# Key:
# [1] = Acid dissociation constant of the tertiary ammonium group; assay type: ADME; details: read-out: pKa2
# Outline: (§1)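 Glass-electrode potentiometric titration under nitrogen at 25 °C in 0.15 M NaCl background electrolyte. Data were fitted to give two pKa values per aminoquinoline. Reported values are the average of three independent measurements, with error given as 1 SD.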
# [2] = Acid dissociation constant of the quinolinium cation; assay type: ADME; details: read-out: pKa1; outline: as §1
# [3] = Association constant of hematin-aminoquinoline complex formation reported by spectrophotometric titration in aqueous dimethyl sulfoxide(DMSO) at pH 7.5; assay type: ADME; details: buffer
# Outline: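 Spectrophotometric titration of monomeric hematin with aminoquinoline, fitted to 1:1 complex formation. Run at 25 °C, pH 7.5, in 40% aqueous DMSO with 20 mM HEPES. Reported as log K, the average of three independent measurements ± 1 SEM.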
# [4] = Normalised IC50 was measured; assay type: functional
# Outline: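 Normalized IC50 is the D10 P. falciparum IC50 multiplied by α. α is the compound's calculated vacuolar accumulation ratio divided by chloroquine's, both from measured pKa values, assuming vacuolar pH 5.5 and external pH 7.4.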
# Plasmodium falciparum = test: In vitro antiplasmodial activity against chloroquine-sensitive Plasmodium falciparum D10; assay type: functional, organism-based
Structure (SMILES),pKa [1],pKa [2],Log K [3],IC50 (Plasmodium falciparum) [nM],IC50 [4] [nM]
CCN(CC)CCNc1ccnc2cc(F)ccc12,9.24,7.62,4.6,138,92
CCN(CC)CCNc1ccnc2cc(C)ccc12,9.51,8.12,4.86,82,74
CCN(CC)CCNc1ccnc2cc(Br)ccc12,7.97,7.93,4.99,36,28
CCN(CC)CCNc1ccnc2cc(Cl)ccc12,8.83,7.56,5.81,37,23
CCN(CC)CCNc1ccnc2cc(OC)ccc12,9.5,8.09,4.83,448,399

# Second part, led by results:
pKa [1],pKa [2],Log K [3],IC50 (Plasmodium falciparum) [nM],Structure (SMILES),IC50 [4] [nM]
9.42,7.96,4.75,1060,CCN(CC)CCNc1ccnc2ccccc12,892
7.79,7.48,5.02,35,CCN(CC)CCNc1ccnc2cc(I)ccc12,17
8.8,6.28,4.65,325,CCN(CC)CCNc1ccnc2cc([N+](=O)[O-])ccc12,28
8.95,6.82,4.48,3070,CCN(CC)CCNc1ccnc2cc(O)ccc12,700
10,8.36,4.35,> 5000,CCN(CC)CCNc1ccnc2cc(N)ccc12,> 4830
7.65,7.5,4.67,99,CCN(CC)CCNc1ccnc2cc(C(F)(F)F)ccc12,48
